Data reported in article PMC3694763 (Angewandte Chemie (International Ed. in English), 2012).

Assays:
factor Xa = factor Xa (Homo sapiens, UniProt P00742); assay: Determination of kcat/Km, cleavage by factor Xa; type: biochemical; conditions: for kcat/Km for factor Xa: 150 mM NaCl, 20 mM Tris pH 7.5, 2 mM CaCl2, 1% BSA, 37°C, Cy5 fluorescence
plasmin = plasmin (Homo sapiens, UniProt P00747); assay: Determination of kcat/Km, cleavage by plasmin; type: biochemical; conditions: for selectivity for thrombin over plasmin (ratio of kcat/Km): kcat/Km thrombin versus plasmin
[1] = target: thrombin activity in developing blood clots (Mus musculus, UniProt P19221); assay: Tail-clip model, ratiometric Cy5/Cy7 imaging of developing blood clots; type: in vivo; conditions: mouse tail clot
thrombin [2] = target: T1, thrombin (Homo sapiens, UniProt P00734); assay: Determination of kcat/Km, cleavage by thrombin; type: biochemical; conditions: PPRSFL replaced with norleucine-TPRSFL
[3] = tested on: pro-coagulation enzymes (thrombin, plasmin, factor Xa); type: biochemical; conditions: 1 µM RACPP, 50 nM enzyme, 37°C; tricine gel, Cy5/Cy7 ratio image
Method in brief: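 Each ratiometric probe was incubated separately with purified enzyme for set times. Cleavage products were separated on tricine-SDS polyacrylamide gels. Gels were imaged multispectrally with 620 nm excitation, collecting Cy5 (660–720 nm) and Cy7 (760–830 nm) emission. Cy5 images were divided by Cy7 images and pseudocoloured from blue (ratio minimum) to red (ratio maximum).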

thrombin [4] = target: T1, thrombin; type: biochemical; conditions: probe diluted in mouse plasma
Method in brief: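 Probe construction: Cy5 sits on the polycationic domain and the Cy7 acceptor on the polyanionic domain, joined by a thrombin-cleavable linker, so the intact probe undergoes FRET. Emission spectra were recorded in mouse plasma in a cuvette spectrofluorometer before and after adding purified thrombin. Cy5 emission peaks near 670 nm and Cy7 re-emission near 780 nm.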

MMP-9 = MMP-9 (Homo sapiens, UniProt P14780); assay: Addition of purified MMP-9 to developing blood pools of injected mice; type: in vivo, mouse; conditions: blood pool of injected mice; MMP-9 1 µl of 1.5 µM, 10 minutes
MMP-9, sequence (P14780 107-707): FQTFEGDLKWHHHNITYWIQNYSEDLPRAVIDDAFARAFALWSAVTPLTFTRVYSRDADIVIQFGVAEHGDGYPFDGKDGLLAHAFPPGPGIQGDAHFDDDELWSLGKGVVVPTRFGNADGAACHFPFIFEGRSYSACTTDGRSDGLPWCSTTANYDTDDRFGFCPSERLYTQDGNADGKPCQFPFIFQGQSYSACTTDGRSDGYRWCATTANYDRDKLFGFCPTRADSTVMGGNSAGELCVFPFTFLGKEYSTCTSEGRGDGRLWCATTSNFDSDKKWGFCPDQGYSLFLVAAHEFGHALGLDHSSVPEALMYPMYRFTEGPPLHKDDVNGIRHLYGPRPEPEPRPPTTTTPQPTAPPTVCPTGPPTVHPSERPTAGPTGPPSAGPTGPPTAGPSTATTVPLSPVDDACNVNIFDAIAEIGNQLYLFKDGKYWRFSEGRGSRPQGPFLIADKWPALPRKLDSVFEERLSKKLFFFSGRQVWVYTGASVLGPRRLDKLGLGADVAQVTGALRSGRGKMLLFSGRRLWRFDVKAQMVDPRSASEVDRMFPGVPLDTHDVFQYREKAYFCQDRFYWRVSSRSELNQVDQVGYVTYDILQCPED

plasmin, sequence (P00747 97-580 limits assumed, species assumed): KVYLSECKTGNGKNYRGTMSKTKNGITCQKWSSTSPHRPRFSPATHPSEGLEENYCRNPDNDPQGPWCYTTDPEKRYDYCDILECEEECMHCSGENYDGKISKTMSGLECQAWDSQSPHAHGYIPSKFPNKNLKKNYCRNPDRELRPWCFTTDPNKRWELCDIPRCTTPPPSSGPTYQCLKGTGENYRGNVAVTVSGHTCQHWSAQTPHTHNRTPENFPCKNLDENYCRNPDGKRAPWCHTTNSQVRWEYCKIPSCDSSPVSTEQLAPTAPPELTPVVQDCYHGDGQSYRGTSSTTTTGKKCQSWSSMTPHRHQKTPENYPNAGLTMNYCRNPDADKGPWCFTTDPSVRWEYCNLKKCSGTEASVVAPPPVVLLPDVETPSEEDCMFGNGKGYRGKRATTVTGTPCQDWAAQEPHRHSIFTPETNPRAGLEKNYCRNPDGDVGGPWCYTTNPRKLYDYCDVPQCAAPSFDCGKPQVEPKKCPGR
plasmin, sequence (P00747 581-810 limits assumed, species assumed): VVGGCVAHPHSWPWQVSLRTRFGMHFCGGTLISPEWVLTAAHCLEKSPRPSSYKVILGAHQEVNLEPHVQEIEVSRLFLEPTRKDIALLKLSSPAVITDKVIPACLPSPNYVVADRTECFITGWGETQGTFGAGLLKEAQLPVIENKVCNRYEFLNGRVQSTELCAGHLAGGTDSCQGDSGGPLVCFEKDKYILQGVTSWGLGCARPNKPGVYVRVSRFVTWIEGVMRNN
factor Xa, sequence (P00742 41-179 limits assumed): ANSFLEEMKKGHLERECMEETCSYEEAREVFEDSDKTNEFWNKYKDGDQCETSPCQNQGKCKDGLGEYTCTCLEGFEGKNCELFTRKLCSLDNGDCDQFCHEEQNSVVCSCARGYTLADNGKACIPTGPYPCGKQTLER
factor Xa, sequence (P00742 235-488 limits assumed): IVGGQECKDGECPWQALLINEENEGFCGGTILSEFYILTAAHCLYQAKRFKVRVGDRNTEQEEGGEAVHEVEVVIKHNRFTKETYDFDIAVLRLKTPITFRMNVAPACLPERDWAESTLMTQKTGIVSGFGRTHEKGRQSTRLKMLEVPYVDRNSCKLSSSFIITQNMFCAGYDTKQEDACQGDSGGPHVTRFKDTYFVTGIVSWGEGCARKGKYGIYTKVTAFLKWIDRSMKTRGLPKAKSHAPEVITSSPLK

Cy7-NH-e9-c(S-Peg12)oDPRSFL-r9-c(Cy5)-CONH2 [RACPPDPRSFL]
kcat/Km for factor Xa (factor Xa): 6200 M⁻¹ s⁻¹
selectivity for thrombin over factor Xa (ratio of kcat/Km) (factor Xa; kcat/Km thrombin versus factor Xa): less than 2 fold
kcat/Km for plasmin (plasmin; 150 mM NaCl, 20 mM Tris pH 7.5, 2 mM CaCl2, 1% BSA, 37°C, Cy5 fluorescence): 10000 M⁻¹ s⁻¹
selectivity for thrombin over plasmin (ratio of kcat/Km) (plasmin): less than 2 fold

Cy7-NH-e9-c(S-Peg12)oNLeTPRSFL-r9-c(Cy5)-CONH2 [RACPPNleTPRSFL]
Cy5/Cy7 ratio at 15 minutes post injury ([1]; 10 nmol): 7.2
change of Cy5/Cy7 ratio at 15 minutes post injury ([1]; 10 nmol): tenfold
Cy5/Cy7 ratio at one minute post injury ([1]; 10 nmol, n = 3, mean (±SD)): 0.75(±0.11)
Cy5/Cy7 ratio at five minutes post injury ([1]; 10 nmol, n = 3, p = 0.01 vs one minute): 3.1(±0.45)
selectivity for thrombin over plasmin (ratio of kcat/Km) (plasmin): 52.5 fold
acceleration of thrombin cleavage relative to RACPPPPRSFL (thrombin [2]): approximately 90 fold

Cy7-NH-e9-c(S-Peg12)oPPRSFL-r9-c(Cy5)-CONH2 [RACPPPPRSFL]
change in Cy5/Cy7 ratio from one to five minutes post injury ([1]; 10 nmol): no significant change
time post injury at which a Cy5/Cy7 ratio increase was detectable ([1]; 10 nmol probe): 10 min
kcat/Km for factor Xa (factor Xa): no detectable activity
selectivity for thrombin over plasmin (ratio of kcat/Km) (plasmin): 14.3 fold
cleavage by thrombin, plasmin, factor Xa on SDS-PAGE (selectivity) [3]: selective for thrombin
change in the Cy5/Cy7 emission ratio on addition of purified thrombin (thrombin [4]; cuvet spectrofluorometer): 34 fold
increase in Cy5 emission on addition of purified thrombin (thrombin [4]; approx. 670 nm): 8.8 fold
decrease in Cy7 re-emission on addition of purified thrombin (thrombin [4]; approx. 780 nm): 3.8 fold

Cy7-NH-e9-c(S-Peg12)oPLGC(Me)AG-r9-c(Cy5)-CONH2 [RACPPPLGC(Me)AG]
Cy5/Cy7 emission ratio at the wound site over 40 minutes of clotting ([1]; 10 nmol control probe): low and stable
cleavage by thrombin, plasmin, factor Xa on SDS-PAGE (selectivity) [3]: not cleaved by any of the pro-coagulation enzymes
ratiometric contrast after local addition of purified MMP-9 (MMP-9): spectacular local ratiometric contrast

lepirudin [reference compound]
effect on cleavage and ratio change of RACPPNleTPRSFL ([1]; lepirudin 0.5 mg/mouse immediately prior to probe injection): inhibited the cleavage and ratio change
